Measured values from different studies.
Target: BDNF/NT-3 growth factors receptor (NTRK2, Homo sapiens, UniProt Q16620)

SMILES	assay	setting	remaining binding
O=C(c1ccc(Nc2ncc(Cl)c(-c3cc4ccccc4s3)n2)cc1)N1CCC(N2CCCC2)CC1	binding, competition with immobilised ligand	1 µM	13%
CCOCCn1cc(C(=O)Nc2ccc(-n3nc(-c4cccnc4)cc3C(F)(F)F)cn2)ccc1=O	cell-free assay, competition with immobilised ligand	1 µM	100%
Nc1ncc2c(n1)-c1c([nH]c3ccc(C#CC4CC4)cc13)CCCC2	binding, competition with immobilised ligand	1 µM	77%
O=C(c1ccc(Nc2ncc(Cl)c(-c3ccc(Cl)s3)n2)cc1)N1CCC(N2CCCC2)CC1	binding, competition with immobilised ligand	1 µM	5.3%
N[C@@H]1CCN(c2nccc(-c3cnn4ncccc34)n2)C1	binding	1 µM	100%
CCCCN(CCCC)C(=O)CN1C[C@@H](c2cc(OC)c3c(c2)OCO3)[C@H](C(=O)O)[C@H]1CC(C)(C)CCC	cell-free assay, competition with immobilised ligand	1 µM	98.3%
CC1CCCN1c1nccc(-c2cnn3ncccc23)n1 (stereo not drawn)	binding	1 µM	100%
O=C(Nc1c[nH]nc1C(=O)NC1CCNCC1)c1cc(F)cc(F)c1	binding, competition with immobilised ligand	1 µM	71%
CC(C)CC(=O)N1CCc2nc(-c3ccc(Br)cc3)nc(N(C)Cc3ccccc3)c2C1	cell-free assay, competition with immobilised ligand	0.1 µM	100%
COc1ccnn2ncc(-c3ccnc(N(C)C)n3)c12	binding	1 µM	87%
C=CC(=O)N1CCC(C(=O)NCC(=O)N2CCN(c3nc(-c4cnc(N)nc4C(F)F)nc(N4CCOCC4)n3)CC2)CC1	binding, competition with immobilised ligand	1 µM	89%
CCN1CCN(Cc2ccc(C(=O)Nc3ccc(C)c(Oc4ccc5c(c4)CC(=O)N5)c3)cc2C(F)(F)F)CC1	binding, competition with immobilised ligand	1 µM	81%
CN([C@@H]1CCc2c(CC(=O)O)c3cc(S(C)(=O)=O)ccc3n2C1)S(=O)(=O)c1ccc(F)cc1	cell-free assay, competition with immobilised ligand	1 µM	100%
C[C@@H]1CCN(c2nccc(-c3cnn4ncccc34)n2)C1	binding	1 µM	72%
COc1cnc(Nc2cccc(S(N)(=O)=O)c2)nc1N1CCN(c2ccccc2)CC1	binding, competition with immobilised ligand	1 µM	75%
Cc1cnn2ncc(-c3ccnc(N(C)C)n3)c2c1	binding	1 µM	84%
FC(F)(F)Oc1cccc(-c2cnc3ccc(-c4ccncc4)nn23)c1	cell-free assay, competition with immobilised ligand	5 µM	8.9%
O=C(Nc1cnc(Oc2ccc(F)cc2)nc1)N1CCc2ncccc2[C@@H]1c1ccc(F)cc1	cell-free assay, competition with immobilised ligand	1 µM	100%
CN(C)c1ncc(F)c(-c2cnn3ncccc23)n1	binding	1 µM	64%
O=C(c1ccc(Nc2nccc(-c3cc4ccccc4s3)n2)cc1)N1CCC(N2CCCC2)CC1	binding, competition with immobilised ligand	1 µM	59%
CSc1cccnc1N1CCN(Cc2nc3ccccc3[nH]2)CC1	cell-free assay, competition with immobilised ligand	1 µM	100%
